The subject of one data set is MCF7. As to the kind of experiment: Cytotoxicity against human MCF7 cells assessed as reduction in cell viability after 24 hrs by MTT assay. It is filed as functional, cell-based. The conditions noted are these: MCF7, 24 h. In outline:
(§1)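 Cells were grown in DMEM with 10% FBS, 2 mM L-glutamine and 40 μg/mL gentamicin, seeded at about 5 × 10^4 cells/mL, and allowed 24 h adaptation (37 °C, 5% CO2). Peptides were then added for 24 h as 2-fold dilutions (open 256–0.5, closed 512–1 μg/mL), closed form handled under dim light. MTT was given for 4 h, formazan dissolved in DMSO and read at 570 nm. Four repetitions; IC50 extrapolated from viability curves.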
Background: Tetrazolium assays rely on reduction of a dye to a coloured formazan, in cell work by metabolically active cells.

Data set [1] can be described thus: Cytotoxicity against human doxorubicin-resistant MOR cells assessed as reduction in cell viability after 24 hrs by MTT assay. The data set is classed as functional, cell-based. In outline:
as §1

The test system of a further data set is MIA PaCa-2. Put plainly: Cytotoxicity against human MIAPaCa2 cells assessed as reduction in cell viability after 24 hrs by MTT assay. It is filed as functional, cell-based. Particulars: MIA PaCa-2, 24 h. In outline:
as §1

A short description of data set [2]: Cytotoxicity against human MOR cells assessed as reduction in cell viability after 24 hrs by MTT assay. It is filed as functional, cell-based. In outline:
as §1

The test system of another data set is Escherichia coli. Put plainly: Antimicrobial activity against Escherichia coli DSM 1103 after 22 hrs by resazurin dye based spectrophotometry. The data set is classed as functional. Particulars: DSM 1103, 22 h. In outline:
(§2)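 2-fold broth microdilution in Mueller–Hinton medium; peptide stocks 1024 μg/mL in 50% ethanol. Exponential-phase cultures diluted to OD550 0.2, then 1:100 (B. subtilis) or 1:1000 (E. coli), giving 5 × 10^5 CFU/mL per well. Incubated 22 h, 37 °C, static; then resazurin (0.2 mg/mL solution) added for 2 h at 37 °C, read visually and spectrophotometrically. Tested in both photoforms.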
On the technique in general: The colour change of resazurin is a common sign of viable cells or microbes.

A short description of data set [3]: Therapeutic index, ratio of HC50 for human RBC to MIC for Bacillus subtilis DSM 347. The data set is classed as toxicity. The conditions noted are these: human red blood cells versus Bacillus subtilis DSM 347. In outline:
(§3)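 Ratio of HC50 (RBC) to HeLa IC50 or to MIC against B. subtilis or E. coli; values measured in mg/mL and recalculated to μM, 2-fold dilution without curve fitting, accuracy within a factor of 2.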

The nature of data set [4]: Therapeutic index, ratio of HC50 for human RBC to MIC for Escherichia coli DSM 1103. Particulars: human red blood cells versus Escherichia coli DSM 1103. It is filed as toxicity. In outline: as §3
Data set [5] can be described thus: Hemolytic activity against human RBC assessed as hemolysis after 30 mins by colorimetric method. The data set is classed as ADME, cell-based, Erythrocyte. Particulars: human red blood cells (erythrocytes). In outline:
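Human erythrocytes washed twice in isotonic 172 mM Tris-HCl, pH 7.6; peptides dissolved in DMSO, diluted in buffer, two independent 10-step 2-fold series from 256 or 192 μg/mL. HC50 extrapolated as 50% hemolysis concentration.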

Another data set has as its system HepG2. As to the kind of experiment: Cytotoxicity against human HepG2 cells assessed as reduction in cell viability after 24 hrs by MTT assay. The conditions noted are these: HepG2, 24 h. The data set is classed as functional, cell-based. In outline:
as §1

For the next data set, the system named is Bacillus subtilis. As to the kind of experiment: Antimicrobial activity against Bacillus subtilis DSM 347 after 22 hrs by resazurin dye based spectrophotometry. It is filed as functional. The conditions noted are these: DSM 347, 22 h. In outline: as §2
Data set [6] is described as follows: Selective ratio of HC50 for human RBC to IC50 for human HeLa cells. It is filed as toxicity. The conditions noted are these: human red blood cells versus HeLa cells. In outline:
as §3

The test system of a further data set is HeLa. As to the kind of experiment: Cytotoxicity against human HeLa cells assessed as reduction in cell viability after 24 hrs by MTT assay. It is filed as functional, cell-based. In outline: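 HeLa cells seeded at about 5 × 10^4 cells/mL in DMEM with 10% FBS, 2 mM glutamine, gentamicin; 24 h adaptation (37 °C, 5% CO2), then 24 h peptide exposure. MTT 4 h, formazan in DMSO read at 570 nm. 2-fold series 256–0.5 (open) or 512–1 μg/mL (closed), four repetitions; IC50 extrapolated from killing curves. Closed form handled in dim light.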

Usually IC50 stands for the concentration that inhibits the measured activity by half. Usually MIC stands for the lowest concentration found to suppress growth. Usually HC50 stands for the concentration giving 50% haemolysis.

Values after ≈ are worked out from the molar mass of the structure shown.

Take `CC(C)[C@@H]1NC(=O)C2=CC3=C4CCCC4=C4C=C(S[C@]4(C)[C@@]3(C)S2)C(=O)[C@H]2CCCN2C(=O)[C@H](C(C)C)NC(=O)[C@H](CCCN)NC(=O)[C@H]([C@H](O)C(C)C)NC(=O)[C@@H]2CCCN2C(=O)[C@@H](Cc2ccccc2)NC(=O)[C@H](C(C)C)NC(=O)[C@H](CCCN)NC1=O`: the IC50 in the data set on MCF7 is 150 µM; in data set [1] it was 100 µM; in the data set on MIA PaCa-2, 150 µM; in data set [2], 150 µM; in the data set on HepG2, 100 µM; with HeLa, 150 µM. In addition, the minimum inhibitory concentration (MIC) in the data set with Escherichia coli turned out to be 100 µM (≈ 128 µg/mL); with Bacillus subtilis, 9 µM (≈ 11.5 µg/mL). Moreover, the selectivity ratio in data set [3] stood at 21.3; in data set [4], 2; in data set [6], 1.3. For the same molecule, in data set [5], the HC50 at 0.5 h is 200 µM.

In the case of `Cc1sc2cc1C1=C(CCC1)c1cc(sc1C)C(=O)[C@H]1CCCN1C(=O)[C@H](C(C)C)NC(=O)[C@H](CCCN)NC(=O)[C@H]([C@H](O)C(C)C)NC(=O)[C@@H]1CCCN1C(=O)[C@@H](Cc1ccccc1)NC(=O)[C@H](C(C)C)NC(=O)[C@H](CCCN)NC(=O)[C@H](C(C)C)NC2=O`, the IC50 with MCF7 is 6 µM; in data set [1] it was 5 µM; in the data set with MIA PaCa-2, 6 µM; in [2], 5 µM; in the data set with HepG2 it was 5 µM; in the data set on HeLa it was 9 µM. The MIC stood at 50 µM (≈ 64.1 µg/mL) in the data set with Escherichia coli and 3 µM (≈ 3.85 µg/mL) in the data set with Bacillus subtilis. The figures for the selectivity ratio in data set [3], in data set [4] and in data set [6] were 6.7, 0.4 and 2.2, respectively. In data set [5], the HC50 at 0.5 h was 20 µM.

As for `Cc1sc2cc1C1=C(CCC1)c1cc(sc1C)C(=O)[C@H]1CCCN1C(=O)[C@H](CC(C)C)NC(=O)[C@H](CCCCN)NC(=O)[C@H](C(C)C)NC(=O)[C@H](CCCCN)N(C)C(=O)[C@@H](Cc1ccccc1)NC(=O)[C@H](CC(C)C)NC(=O)[C@H](CCCCN)NC(=O)[C@H](C(C)C)NC2=O`, the values for the MIC with Escherichia coli and against Bacillus subtilis were 47 µM (≈ 63.6 µg/mL) and 3 µM (≈ 4.06 µg/mL), respectively. In addition, the selectivity ratio in [3] stood at 1.3; in data set [4], 0.1; in data set [6], 1.3. In [5], the HC50 at 0.5 h stood at 4 µM. For the same molecule, the IC50 in the data set with HeLa turned out to be 3 µM.

As for `CC(C)[C@@H]1NC(=O)C2=CC3=C4CCCC4=C4C=C(S[C@]4(C)[C@@]3(C)S2)C(=O)[C@H]2CCCN2C(=O)[C@H]([C@@H](C)O)NC(=O)[C@H](CCCN)NC(=O)[C@H](C(C)C)NC(=O)[C@@H]2CCCN2C(=O)[C@@H](Cc2ccccc2)NC(=O)[C@H](C(C)C)NC(=O)[C@H](CCCN)NC1=O`, the MIC came out at 204 µM (≈ 256 µg/mL) in the data set on Escherichia coli and 51 µM (≈ 64 µg/mL) in the data set with Bacillus subtilis. Besides, the selectivity ratio in data set [3] was 8; in [4], 2; in data set [6], 2.7. In addition, the HC50 at 0.5 h in data set [5] was 408 µM. The IC50 with HeLa is 153 µM.

Consider `CC(C)C[C@@H]1NC(=O)[C@H](CCCNC(=N)N)NC(=O)[C@H](C(C)C)NC(=O)C2=CC3=C4CCCC4=C4C=C(S[C@]4(C)[C@@]3(C)S2)C(=O)[C@H]2CCCN2C(=O)[C@H](CC(C)C)NC(=O)[C@H](CCCNC(=N)N)NC(=O)[C@H](C(C)C)NC(=O)[C@@H]2CCCN2C(=O)[C@@H](Cc2ccccc2)NC1=O`, for which the MIC came to 94 µM (≈ 128 µg/mL) against Escherichia coli and 6 µM (≈ 8.19 µg/mL) against Bacillus subtilis. For the same molecule, the selectivity ratio amounted to 1.7 in data set [3], 0.1 in data set [4] and 0.3 in data set [6]. The HC50 at 0.5 h in data set [5] came to 10 µM. Moreover, the IC50 in the data set on HeLa was determined as 35 µM.

Regarding `CC(C)[C@@H]1NC(=O)[C@H](CCCN)NC(=O)[C@H]([C@H](O)C(C)C)NC(=O)C2=CC3=C4CCCC4=C4C=C(S[C@]4(C)[C@@]3(C)S2)C(=O)[C@H]2CCCN2C(=O)[C@H](C(C)C)NC(=O)[C@H](CCCN)NC(=O)[C@H](C(C)C)NC(=O)[C@H](CCCn2cc(COCc3cn(CCC[C@H]4C(=O)N[C@@H](C(C)C)C(=O)N[C@@H](CCCN)C(=O)N[C@@H](C(C)C)C(=O)N5CCC[C@@H]5C(=O)C5=CC6=C7CCCC7=C7C(=CS[C@]7(C)[C@@]6(C)S5)C(=O)N[C@@H]([C@H](O)C(C)C)C(=O)N[C@@H](CCCN)C(=O)N[C@@H](C(C)C)C(=O)N[C@H](Cc5ccccc5)C(=O)N4C)nn3)nn2)N(C)C(=O)[C@@H](Cc2ccccc2)NC1=O`, the MIC amounted to 96 µM (≈ 266 µg/mL) against Escherichia coli and 6 µM (≈ 16.6 µg/mL) against Bacillus subtilis. Also, the selectivity ratio in [3] amounted to 1.7; in data set [4] it was 0.1; in data set [6], 0.2. The HC50 at 0.5 h in [5] is 10 µM. Further, the IC50 in the data set with HeLa was 48 µM.

Regarding `Cc1sc2cc1C1=C(CCC1)c1cc(sc1C)C(=O)[C@H]1CCCN1C(=O)[C@H](C(C)C)NC(=O)[C@H](CCCN)NC(=O)[C@H](C(C)C)NC(=O)[C@@H]1CCCN1C(=O)[C@@H](Cc1ccccc1)NC(=O)[C@H](C(C)C)NC(=O)[C@H](CCCN)NC(=O)[C@H](CCNC(=O)C(C)C)NC2=O`, the MIC against Escherichia coli was found to be 97 µM (≈ 128 µg/mL); in the data set with Bacillus subtilis it was 3 µM (≈ 3.97 µg/mL). The values for the selectivity ratio in data set [3], in data set [4] and in [6] were 56.7, 1.8 and 4.7, respectively. In addition, the HC50 at 0.5 h in [5] is 170 µM. Further, in the data set with HeLa, the IC50 came to 36 µM.

Take `CC(C)[C@@H]1NC(=O)C2=CC3=C4CCCC4=C4C=C(S[C@]4(C)[C@@]3(C)S2)C(=O)[C@H]2CCCN2C(=O)[C@H](Cc2ccc(O)cc2)NC(=O)[C@H](CCCN)NC(=O)[C@H](C(C)C)NC(=O)[C@@H]2CCCN2C(=O)[C@@H](Cc2ccccc2)NC(=O)[C@H](Cc2ccc(O)cc2)NC(=O)[C@H](CCCN)NC1=O`: the MIC in the data set on Escherichia coli turned out to be 92 µM (≈ 127 µg/mL); against Bacillus subtilis it was 3 µM (≈ 4.14 µg/mL). Further, the figures for the selectivity ratio in [3], in data set [4] and in [6] were 3.7, 0.1 and 0.1, respectively. In [5], the HC50 at 0.5 h is 11 µM. Further, in the data set on HeLa, the IC50 is 137 µM.

Turning to `Cc1sc2cc1C1=C(CCC1)c1cc(sc1C)C(=O)[C@H]1CCCN1C(=O)[C@H](C(C)C)NC(=O)[C@H](CCCCN)NC(=O)[C@H](CC(C)C)NC(=O)[C@H](CCCCN)NC(=O)[C@@H]1CCCN1C(=O)[C@@H](Cc1ccccc1)NC(=O)[C@H](CCCCN)NC(=O)[C@H](C(C)C)NC(=O)[C@H](CCCCN)NC(=O)[C@H](CC(C)C)NC2=O`, the MIC came to 41 µM (≈ 64.2 µg/mL) against Escherichia coli and 2 µM (≈ 3.13 µg/mL) against Bacillus subtilis. In addition, the selectivity ratio stood at 41 in data set [3], 2 in data set [4] and 2 in data set [6]. In addition, the 50% haemolytic concentration (HC50) at 0.5 h in data set [5] was 82 µM. Also, in the data set on HeLa, the IC50 is 41 µM.

In the case of `CC[C@H](C)[C@@H]1NC(=O)C2=CC3=C4CCCC4=C4C=C(S[C@]4(C)[C@@]3(C)S2)C(=O)[C@H]2CCCN2C(=O)[C@H](CC(C)C)NC(=O)[C@H](CCCN)NC(=O)[C@H]([C@@H](C)CC)NC(=O)[C@@H]2CCCN2C(=O)[C@H]2CCCN2C(=O)[C@H](CC(C)C)NC(=O)[C@H](CCCN)NC1=O`, the MIC against Escherichia coli turned out to be 203 µM (≈ 256 µg/mL); in the data set on Bacillus subtilis, 6 µM (≈ 7.55 µg/mL). In addition, the selectivity ratio came to 20 in data set [3], 0.6 in [4] and 1.9 in data set [6]. Further, the HC50 at 0.5 h in data set [5] came to 120 µM. The IC50 in the data set on HeLa amounted to 64 µM.

Source of the values: ChEMBL document CHEMBL4257585, “Structure-Activity Relationships of Photoswitchable Diarylethene-Based β-Hairpin Peptides as Membranolytic Antimicrobial and Anticancer Agents” (J Med Chem, 2018).
